Assays:
[1] = folding enthalpy; higher = less favourable; fluorescence melt of hairpins on a sequencing array, two-state fit; conditions: sodium 0.088 M
In short: (§1)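 To match UV melts, fitted temperatures were raised by 9.35 °C. These fits were bootstrapped two-state models that gave melting temperature and folding enthalpy, combined by inverse variance over four replicates. The input was normalised Cy3 fluorescence of library hairpins with annealed Cy3 and quencher oligos on a sequenced MiSeq flow cell, imaged in 50 mM Na-HEPES pH 8.0, 25 mM NaCl in 2.5 °C steps up to 60 °C.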

[2] = melting temperature; fluorescence melt of hairpins on a sequencing array, two-state fit, raised by 9.35 °C to match UV melts; conditions: sodium 0.088 M
In short: as §1

| Sequence | folding enthalpy [1] [kcal/mol] | Tm [2] [°C] |
| --- | --- | --- |
| GGCAGCGGAAACGCCACC ((..(((....)))..)) | -13.9 | 36.6 |
| GGCAGCGGAAACGCCGCC (((.(((....))).))) | -31.3 | 61.5 |
| GGCAGCTCGAAAGAGGCC (((..(((....)))))) | -17.4 | 47.3 |
| GGCAGGCGAAAGCCCGCC (((.(((....))).))) | -22.8 | 66.2 |
| GGCAGTCGAAAGACCGCC (((.(((....))).))) | -35 | 58 |
| GGCATAACGAAAGTTGCC (((..(((....)))))) | -26 | 50.8 |
| GGCATACGAAAGTAAGCC (((.(((....))).))) | -37.1 | 54 |
| GGCATCACGAAAGTGGCC (((..(((....)))))) | -21.9 | 48.2 |
| GGCATCGAAAGATGTGCC ((((((....)))..))) | -17.8 | 46.4 |
| GGCATCGCGAAAGCGGCC (((..(((....)))))) | -17.4 | 54.9 |
| GGCATCGGAAACGACGCC (((.(((....))).))) | -42.1 | 52.3 |
| GGCATGCGAAAGCAAGCC (((.(((....))).))) | -27.8 | 65.4 |
| GGCATGCGAAAGCACGCC (((.(((....))).))) | -27.3 | 63.4 |
| GGCATGGGAAACCATGTC (.(((((....))))).) | -26.6 | 52.5 |
| GGCATTCGAAAGAACGCC (((.(((....))).))) | -45.2 | 50.6 |
| GGCATTGGAAACAACGCC (((.(((....))).))) | -34.4 | 44.6 |
| GGCCAACGAAAGTTAGCC (((.(((....))).))) | -29.1 | 50.1 |
| GGCCAAGAAATTGGCC ((((((....)))))) | -40.1 | 64.4 |
| GGCCAAGGAAACTCGGCC ((((.((....)).)))) | -34 | 50.7 |
| GGCCAAGGAAACTTGACC ((.((((....)))).)) | -30.3 | 43.1 |
| GGCCACACGAAAGTGGCC (((..(((....)))))) | -39.1 | 67.5 |
| GGCCACCGAAAGGTAGCC (((.(((....))).))) | -38.3 | 57.5 |
| GGCCACGAAAGTGAAGCC ((((((....)))..))) | -31.9 | 53.5 |

| Sequence | folding enthalpy [1] [kcal/mol] | Tm [2] [°C] |
| --- | --- | --- |
| GGCCACGAAAGTGACGCC ((((((....)))..))) | -21.7 | 52.1 |
| GGCCACGAAAGTGCCGCC ((((((....)))..))) | -32 | 59.8 |
| GGCCACGAAAGTGCGGCC ((((((....)))..))) | -39.6 | 55.6 |
| GGCCACGGAAACGCGACC ((.(.((....)).).)) | -25.8 | 36.7 |
| GGCCAGCGAAAGCTCGCC (((.(((....))).))) | -38.9 | 53.4 |
| GGCCAGGGAAACCCAGCC (((..((....))..))) | -30.5 | 42.1 |
| GGCCAGGGAAACCTGGTC (.(((((....))))).) | -33.5 | 57.6 |
| GGCCAGGGAAACTTGGCC (((((.(....).))))) | -35.7 | 57 |
| GGCCATGGAAACGTGGCC (((((.(....).))))) | -52.1 | 62 |
| GGCCCACGAAAGTGTGCC (((.(((....))).))) | -49.1 | 58.1 |
| GGCCCAGGAAACTAGGCC ((((.((....)).)))) | -30.3 | 48.1 |
| GGCCCCCGAAAGGGCGCC (((.(((....))).))) | -24.8 | 58.3 |
| GGCCCCGAAAGGGAGGCC ((((((....)))..))) | -26.9 | 64.5 |
| GGCCCCGAAAGGGCAGCC ((((((....)))..))) | -12.8 | 58.6 |
| GGCCCCGAAAGGGGTGCC ((((((....)))..))) | -12.1 | 59.1 |
| GGCCGAACGAAAGTTGCC (((..(((....)))))) | -23.5 | 38.9 |
| GGCCGACGAAAGTCAGCC (((.(((....))).))) | -35.5 | 59.4 |
| GGCCGAGCGAAAGCTGCC (((..(((....)))))) | -21.4 | 50.7 |
| GGCCGAGGAAACCCGGCC (((((.(....).))))) | -36.9 | 65.5 |
| GGCCGAGGAAACTCGACC ((.((((....)))).)) | -35 | 51.4 |
| GGCCGCCGAAAGGCAGCC (((.(((....))).))) | -25.5 | 67.4 |
| GGCCGCCGAAAGGCTGCC (((.(((....))).))) | -30.7 | 65.5 |
| GGCCGCGAAAGCGAAGCC ((((((....)))..))) | -27.7 | 58.9 |

| Sequence | folding enthalpy [1] [kcal/mol] | Tm [2] [°C] |
| --- | --- | --- |
| GGCCGCGAAAGCGGTGCC ((((((....)))..))) | -10 | 55.7 |
| GGCCGCGGAAACGCAGCC (((.(((....))).))) | -38.1 | 61.3 |
| GGCCGGCGAAAGCCTGCC (((.(((....))).))) | -29.7 | 65.2 |
| GGCCGTCCGAAAGGAGCC (((..(((....)))))) | -15.8 | 43.4 |
| GGCCTACGAAAGTAAGCC (((.(((....))).))) | -35 | 49.5 |
| GGCCTACGAAAGTAGCC (((.(((....)))))) | -22.4 | 53.6 |
| GGCCTAGGAAACTAAGCC (((.(((....))).))) | -20.1 | 38.2 |
| GGCCTAGGAAACTAGACC ((.((((....)))).)) | -28.6 | 40.6 |
| GGCCTAGGAAACTGGGCC ((((.((....)).)))) | -47.7 | 57.9 |
| GGCCTCCGAAAGGAAGCC (((.(((....))).))) | -40.9 | 55.5 |
| GGCCTCGAAAGAGGAGCC ((((((....)))..))) | -14.5 | 47.2 |
| GGCCTCGAAAGAGGCGCC ((((((....)))..))) | -6.36 | 66.5 |
| GGCCTGCGAAAGCAGCC (((.(((....)))))) | -15.8 | 61.1 |
| GGCCTGGGAAACCAGACC ((.((((....)))).)) | -30.1 | 49 |
| GGCCTTACGAAAGTAGCC (((..(((....)))))) | -22.1 | 36.8 |
| GGCCTTGCGAAAGCAGCC (((..(((....)))))) | -15.8 | 45.2 |
| GGCCTTGGAAACAAGGTC (.(((((....))))).) | -34.4 | 55.7 |
| GGCGAACGAAAGTTAGCC (((.(((....))).))) | -34.4 | 59.8 |
| GGCGAACGAAAGTTTGCC (((.(((....))).))) | -37 | 62.1 |
| GGCGAAGAAATTCGCC ((((((....)))))) | -36.2 | 63.1 |
| GGCGACCGAAAGGTAGCC (((.(((....))).))) | -26.2 | 69 |
| GGCGACGAAAGTCAGCC ((((((....))).))) | -28.1 | 65.6 |
| GGCGACGAAAGTCCGGCC ((((((....)))..))) | -21.7 | 51.5 |

| Sequence | folding enthalpy [1] [kcal/mol] | Tm [2] [°C] |
| --- | --- | --- |
| GGCGACGGAAACGTTGCC (((.(((....))).))) | -48.8 | 65 |
| GGCGAGAAATCGCC (((((....))))) | -26.4 | 65.5 |
| GGCGAGTCGAAAGACGCC (((..(((....)))))) | -22.2 | 56.3 |
| GGCGATCCGAAAGGAGCC (((..(((....)))))) | -35.4 | 53.9 |
| GGCGATCGAAAGATTGCC (((.(((....))).))) | -46.7 | 62.9 |
| GGCGATGCGAAAGCAGCC (((..(((....)))))) | -19.5 | 58.5 |
| GGCGATTCGAAAGAAGCC (((..(((....)))))) | -23.2 | 46.4 |
| GGCGCAGGAAACCGCGCC (((((.(....).))))) | -37.3 | 68.8 |
| GGCGCAGGAAACTGTGCC (((.(((....))).))) | -47.6 | 61.2 |
| GGCGCCGAAAGGCATGCC ((((((....)))..))) | -19.2 | 59.7 |
| GGCGCTACGAAAGTAGCC (((..(((....)))))) | -9.44 | 49.4 |
| GGCGCTGGAAACAGTGCC (((.(((....))).))) | -49.2 | 62.6 |
| GGCGCTTCGAAAGAAGCC (((..(((....)))))) | -9.84 | 47.8 |
| GGCGGAGCGAAAGCTGCC (((..(((....)))))) | -17 | 52.3 |
| GGCGGCGAAAGCCACGCC ((((((....)))..))) | -17.1 | 63.6 |
| GGCGGCGAAAGCCCTGCC ((((((....)))..))) | -20.1 | 53.6 |
| GGCGGCGAAAGCCGTGCC ((((((....)))..))) | -10.1 | 57.7 |
| GGCGGCGGAAACGCCACC ((.((((....)))).)) | -27.5 | 63.7 |
| GGCGGGACGAAAGTCGCC (((..(((....)))))) | -28.6 | 59.5 |
| GGCGGGGGAAACTCCGCC (((((.(....).))))) | -38 | 67.7 |
| GGCGGTGGAAACACTGCC (((.(((....))).))) | -47.3 | 61.6 |
| GGCGGTGGAAACGTCGCC ((((..(....)..)))) | -33.8 | 53.9 |

Source: the array DNA melting data of Ke et al. (doi:10.1101/2024.01.08.574731)
